Reference: ChEMBL document CHEMBL1147863, “Synthesis, antimicrobial activities and cytogenetic studies of newer diazepino quinoline derivatives via Vilsmeier-Haack reaction” (2007)
The source made the active and inactive calls. The calls are words filed in the database; no cut-off is given here.

What was measured:
Alternaria macrospora [1] = assay: Antifungal activity against Alternaria macrospora at 1% (w/v) concentration by disc diffusion method; type: functional
How it was run: (§1)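 Potato dextrose agar plates were seeded with a spore suspension (10⁶ spores/mL). Compounds in acetone at a final 0.5%, 1% or 2% w/v were loaded onto 5 mm filter-paper discs. Plates were incubated at 28 ± 2 °C for four days. Zone diameter was measured after subtracting the acetone-only plate zone, with carbendazim as standard.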

Talaromyces funiculosus [2] = assay: Antifungal activity against Penicillium funiculosum at 1% (w/v) concentration by disc diffusion method; type: functional; how it was run: as §1
Fusarium oxysporum [3] = assay: Antifungal activity against Fusarium oxysporum at 0.5% (w/v) concentration by disc diffusion method; type: functional; how it was run: as §1
Escherichia coli [4] = assay: Antibacterial activity against Escherichia coli at 0.5% (w/v) concentration by after 24 hrs by disc diffusion method; type: functional
How it was run: (§2)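 Disc diffusion on nutrient agar (pH 7.5 ± 0.2) swabbed with bacterial culture; compounds dissolved in chloroform at 0.125%, 0.25% or 0.5% w/v, soaked onto 5 mm filter paper discs placed on seeded plates. Incubated 35 ± 2 °C, 24 h; inhibition zone diameter (mm) measured, minus zone from solvent-only plate.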

Escherichia coli [5] = assay: Antibacterial activity against Escherichia coli at 0.125% (w/v) concentration after 24 hrs by disc diffusion method; type: functional; how it was run: as §2
Fusarium oxysporum [6] = assay: Antifungal activity against Fusarium oxysporum at 1% (w/v) concentration by disc diffusion method; type: functional; how it was run: as §1
Alternaria macrospora [7] = assay: Antifungal activity against Alternaria macrospora at 2% (w/v) concentration by disc diffusion method; type: functional; how it was run: as §1
Aspergillus flavus [8] = assay: Antifungal activity against Aspergillus flavus at 1% (w/v) concentration by disc diffusion method; type: functional; how it was run: as §1
Talaromyces funiculosus [9] = assay: Antifungal activity against Penicillium funiculosum at 2% (w/v) concentration by disc diffusion method; type: functional; how it was run: as §1
Escherichia coli [10] = assay: Antibacterial activity against Escherichia coli at 0.25% (w/v) concentration after 24 hrs by disc diffusion method; type: functional; how it was run: as §2
Aeromonas hydrophila [11] = assay: Antibacterial activity against Aeromonas hydrophila at 0.25% (w/v) concentration after 24 hrs by disc diffusion method; type: functional; how it was run: as §2
Salmonella typhi [12] = assay: Antibacterial activity against Salmonella typhi at 0.125% (w/v) concentration after 24 hrs by disc diffusion method; type: functional, Salmonella enterica subsp. enterica serovar Typhi
How it was run: (§3)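 Disc diffusion on nutrient agar (pH 7.5 ± 0.2) swabbed with bacteria. Compounds were dissolved in chloroform at a final 0.125%, 0.25% or 0.5% w/v and loaded onto 5 mm filter-paper discs. Plates were incubated at 35 ± 2 °C for 24 h. The inhibition-zone diameter (mm) was reported after subtracting the zone of the solvent-only plate.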

Aeromonas hydrophila [13] = assay: Antibacterial activity against Aeromonas hydrophila at 0.5% (w/v) concentration after 24 hrs by disc diffusion method; type: functional; how it was run: as §2
Salmonella typhi [14] = assay: Antibacterial activity against Salmonella typhi at 0.5% (w/v) concentration after 24 hrs by disc diffusion method; type: functional, Salmonella enterica subsp. enterica serovar Typhi; how it was run: as §3
Salmonella typhi [15] = assay: Antibacterial activity against Salmonella typhi at 0.25% (w/v) concentration after 24 hrs by disc diffusion method; type: functional, Salmonella enterica subsp. enterica serovar Typhi; how it was run: as §3
Alternaria macrospora [16] = assay: Antifungal activity against Alternaria macrospora at 0.5% (w/v) concentration by disc diffusion method; type: functional; how it was run: as §1
Aspergillus flavus [17] = assay: Antifungal activity against Aspergillus flavus at 2% (w/v) concentration by disc diffusion method; type: functional; how it was run: as §1
Aeromonas hydrophila [18] = assay: Antibacterial activity against Aeromonas hydrophila at 0.125% (w/v) concentration after 24 hrs by disc diffusion method; type: functional; how it was run: as §2
Talaromyces funiculosus [19] = assay: Antifungal activity against Penicillium funiculosum at 0.5% (w/v) concentration by disc diffusion method; type: functional; how it was run: as §1
Aspergillus flavus [20] = assay: Antifungal activity against Aspergillus flavus at 0.5% (w/v) concentration by disc diffusion method; type: functional; how it was run: as §1
Fusarium oxysporum [21] = assay: Antifungal activity against Fusarium oxysporum at 2% (w/v) concentration by disc diffusion method; type: functional; how it was run: as §1
[22] = Induction of chromosomal aberration in human peripheral blood leukocytes assessed as number of chromatid gaps at 20 ug/mL after 24 hrs; type: functional, Leukocyte
How it was run: (§4)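 Leukocytes from venous blood of three healthy non-smoking male donors, cultured at 37 °C for 72 h in McCoy's 5a with AB serum and PHA. Compound in 1% acetone was added at 0, 24 or 48 h after culture initiation (72, 48 or 24 h exposure), with water and acetone controls and triplicate cultures. Colchicine was added before harvest, then KCl hypotonic, fixation and Giemsa staining. Gaps and breaks were counted in 350 metaphases per treatment.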

[23] = Induction of chromosomal aberration in human peripheral blood leukocytes assessed as number of chromatid breaks at 20 ug/mL after 24 hrs; type: functional, Leukocyte; how it was run: as §4

Row | SMILES | inhibition zone (IZ) (Alternaria macrospora [1]) [mm] | inhibition zone (IZ) (Talaromyces funiculosus [2]) [mm] | inhibition zone (IZ) (Fusarium oxysporum [3]) [mm] | inhibition zone (IZ) (Escherichia coli [4]) [mm] | inhibition zone (IZ) (Fusarium oxysporum [6]) [mm] | inhibition zone (IZ) (Alternaria macrospora [7]) [mm] | inhibition zone (IZ) (Aspergillus flavus [8]) [mm] | inhibition zone (IZ) (Talaromyces funiculosus [9]) [mm] | inhibition zone (IZ) (Escherichia coli [10]) [mm] | inhibition zone (IZ) (Aeromonas hydrophila [11]) [mm] | inhibition zone (IZ) (Salmonella typhi [12]) [mm] | inhibition zone (IZ) (Aeromonas hydrophila [13]) [mm] | inhibition zone (IZ) (Salmonella typhi [14]) [mm] | inhibition zone (IZ) (Salmonella typhi [15]) [mm] | inhibition zone (IZ) (Alternaria macrospora [16]) [mm] | inhibition zone (IZ) (Aspergillus flavus [17]) [mm] | inhibition zone (IZ) (Aeromonas hydrophila [18]) [mm] | inhibition zone (IZ) (Talaromyces funiculosus [19]) [mm] | inhibition zone (IZ) (Aspergillus flavus [20]) [mm] | inhibition zone (IZ) (Fusarium oxysporum [21]) [mm] | other results
1 | O=Cc1c(/C=C/O)nc2ccc(Cl)cc2c1Cl | 7 | 5 | 2 | 8 | 5 | 11 | 6 | 10 | 5 | 9 | 6 | 14 | 17 | 11 | 3 | 10 | 5 | 2 | 3 | 11 | inhibition zone (IZ) (Escherichia coli [5]): 1 mm
2 | Clc1ccc2nc3c(c(Cl)c2c1)C=NNC=C3 | 9 | 9 | 4 | 11 | 8 | 15 | 8 | 14 | 7 | 11 | 6 | 16 | 19 | 12 | 5 | 13 | 6 | 6 | 5 | 13 | inhibition zone (IZ) (Escherichia coli [5]): 3 mm
3 | Cc1ccc2c(Cl)c(C=O)c(/C=C/O)nc2c1 | 4 | 3 | 1 | 2 | 4 | 7 | 5 | 8 |  | 7 | 4 | 10 | 13 | 8 | 2 | 9 | 3 | 1 | 3 | 9 | Activity (Escherichia coli [5]): inactive; Activity (Escherichia coli [10]): inactive
4 | Cc1cccc2c(Cl)c(C=O)c(/C=C/O)nc12 | 5 | 2 |  |  | 3 | 9 | 2 | 6 |  | 8 | 4 | 11 | 11 | 7 | 2 | 5 | 4 |  | 1 | 7 | Activity (Fusarium oxysporum [3]): inactive; Activity (Escherichia coli [4]): inactive; Activity (Escherichia coli [5]): inactive; Activity (Escherichia coli [10]): inactive; Activity (Talaromyces funiculosus [19]): inactive
5 | COC(=O)Nc1nc2ccccc2[nH]1 [CARBENDAZIM] | 13 | 16 | 6 |  | 11 | 18 | 14 | 21 |  |  |  |  |  |  | 7 | 21 |  | 9 | 6 | 18 | 
6 | Cc1cccc2c(Cl)c3c(nc12)C=CNN=C3 | 6 | 3 | 2 | 6 | 6 | 10 | 4 | 10 | 2 | 7 | 5 | 11 | 12 | 7 | 3 | 8 | 4 |  | 2 | 10 | Activity (Escherichia coli [5]): inactive; Activity [22]: 0.6%; Activity [23]: 0.3%; Activity (Talaromyces funiculosus [19]): inactive
7 | Cc1ccc(C)c2c(Cl)c(C=O)c(/C=C/O)nc12 | 8 | 7 | 3 | 9 | 7 | 13 | 7 | 11 | 5 | 6 | 5 | 10 | 13 | 8 | 3 | 12 | 4 | 3 | 4 | 12 | inhibition zone (IZ) (Escherichia coli [5]): 3 mm
8 | O=Cc1c(/C=C/O)nc2ccccc2c1Cl | 1 | 1 |  |  |  | 4 | 3 | 5 |  | 6 | 3 | 9 | 9 | 5 |  | 8 | 4 |  | 2 | 4 | Activity (Fusarium oxysporum [3]): inactive; Activity (Escherichia coli [4]): inactive; Activity (Escherichia coli [5]): inactive; Activity (Fusarium oxysporum [6]): inactive; Activity (Escherichia coli [10]): inactive; Activity (Alternaria macrospora [16]): inactive; Activity (Talaromyces funiculosus [19]): inactive
9 | CN[C@@H]1[C@H](O[C@H]2[C@H](O[C@H]3[C@H](O)[C@@H](O)[C@H](N=C(N)N)[C@@H](O)[C@@H]3N=C(N)N)O[C@@H](C)[C@]2(O)C=O)O[C@@H](CO)[C@H](O)[C@H]1O (stereo in doubt) [STREPTOMYCIN] |  |  |  | 15 |  |  |  |  | 9 | 12 | 8 | 19 | 18 | 10 |  |  | 8 |  |  |  | inhibition zone (IZ) (Escherichia coli [5]): 6 mm
10 | Clc1c2c(nc3ccccc13)C=CNN=C2 | 3 | 4 |  | 4 | 3 | 7 | 5 | 9 | 2 | 8 | 4 | 12 | 10 | 6 | 1 | 9 | 5 | 1 | 3 | 7 | Activity (Fusarium oxysporum [3]): inactive; Activity (Escherichia coli [5]): inactive
